Experiments:
[1] = biological target: T1, Sphingosine 1-phosphate receptor 1 (Homo sapiens, UniProt P21453); assay: Agonist activity at human S1P1 receptor expressed in human U2OS cells co-expressing eGFP assessed as receptor internalization after 1 hr; type: functional, cell-based
In short: (§1)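 hS1P1-GFP fusion expressed in U2OS cells; agonism read as receptor internalization. Percent efficacy is relative to 1.00 μM reference agonist, and >top concentration is reported when activity stays under 10% of control. Each value is the mean of at least two determinations.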

[2] = biological target: T1, Sphingosine 1-phosphate receptor 1; assay: Agonist activity at human S1P1 receptor expressed in human U2OS cells co-expressing eGFP assessed as receptor internalization after 1 hr relative to 1-(4-(6-benzylbenzofuran-2-yl)-3-fluorobenzyl)azetidine-3-carboxylic acid; type: functional, cell-based; in short: as §1
[3] = biological target: T2, Sphingosine 1-phosphate receptor 3 (Homo sapiens, UniProt Q99500); assay: Agonist activity at human S1P3 receptor expressed in CHO-K1 cells co-expressing Gq/i5 G-protein assessed as calcium mobilization by FLIPR assay; type: functional, cell-based
In short: (§2)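 hS1P3 and Gq/i5 co-transfected into CHO-K1 cells; agonism read as Ca2+ mobilization. Percent efficacy is relative to 0.200 μM S1P, and >top concentration is reported when activity stays under 10% of control. Each value is the mean of at least two determinations.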

[4] = biological target: T2, Sphingosine 1-phosphate receptor 3; assay: Agonist activity at human S1P3 receptor expressed in CHO-K1 cells co-expressing Gq/i5 G-protein assessed as calcium mobilization by FLIPR assay relative to S1P; type: functional, cell-based; in short: as §2
Rattus norvegicus = assay: Immunomodulatory activity in Lewis rat assessed as reduction of circulating lymphocytes count at 1 mg/kg, po after 24 hrs relative to control; type: functional; design: scale not given: the % may be the effect or the level left
In short: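 Female Lewis rats dosed orally at 0.3, 1.0 or 3.0 mg/kg in 20% captisol, pH 2, N = 5/group. Blood lymphocyte counts and plasma concentration taken 24 h postdose. Compared with vehicle by ANOVA/Dunnett's test, P < 0.05.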

T2 sequence (Q99500 whole entry): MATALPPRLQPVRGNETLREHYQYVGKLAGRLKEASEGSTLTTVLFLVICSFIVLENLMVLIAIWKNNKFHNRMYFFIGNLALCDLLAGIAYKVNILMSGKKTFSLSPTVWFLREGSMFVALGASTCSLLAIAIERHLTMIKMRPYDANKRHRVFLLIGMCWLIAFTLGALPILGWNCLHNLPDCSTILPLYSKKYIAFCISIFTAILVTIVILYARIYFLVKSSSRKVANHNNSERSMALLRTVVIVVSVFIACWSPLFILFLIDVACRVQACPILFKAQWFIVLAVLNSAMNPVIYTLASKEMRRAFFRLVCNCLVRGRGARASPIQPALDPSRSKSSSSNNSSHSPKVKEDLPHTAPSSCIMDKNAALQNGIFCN
T1 sequence (P21453 whole entry, the tested form may be a part): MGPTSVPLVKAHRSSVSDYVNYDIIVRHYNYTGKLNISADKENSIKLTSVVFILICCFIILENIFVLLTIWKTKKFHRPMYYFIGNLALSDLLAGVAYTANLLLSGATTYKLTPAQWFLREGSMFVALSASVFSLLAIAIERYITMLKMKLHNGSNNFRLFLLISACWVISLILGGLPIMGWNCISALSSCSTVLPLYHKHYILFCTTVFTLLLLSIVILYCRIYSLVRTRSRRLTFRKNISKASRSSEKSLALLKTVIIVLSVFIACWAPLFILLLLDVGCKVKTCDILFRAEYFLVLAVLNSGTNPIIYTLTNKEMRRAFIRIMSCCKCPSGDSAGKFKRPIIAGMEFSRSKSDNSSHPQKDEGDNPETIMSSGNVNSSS

Row | SMILES | EC50 [1] [nM] | Efficacy [2] [%] | EC50 [3] [nM] | Efficacy [4] [%] | Activity (Rattus norvegicus) [%]
1 | Cc1ccccc1Cc1ccc2sc(-c3ccc(CN4CC(C(=O)O)C4)cc3F)nc2c1 | 26 | 118 | 2440 | 40 | 63
2 | O=C(O)C1CN(Cc2ccc(-n3cc4ccc(Cc5ccccc5)cc4n3)c(F)c2)C1 | 1810 | 100 | 2710 | 48 | 
3 | O=C(O)C1CN(Cc2ccc(-c3cn4cc(Cc5ccccc5)ccc4n3)c(F)c2)C1 | 6720 | 115 | > 25000 |  | 
4 | O=C(O)C1CN(Cc2ccc(-c3nc4ccc(Cc5ccccc5)cc4[nH]3)c(F)c2)C1 | > 6250 |  | > 25000 |  | 
5 | O=C(O)C1CN(Cc2ccc(-c3nc4cc(Cc5cccc(Cl)c5)ccc4s3)c(F)c2)C1 | 49 | 141 | 3880 | 35 | 
6 | O=C(O)C1CN(Cc2ccc(-c3nc4cc(Cc5ccc(Cl)cc5)ccc4s3)c(F)c2)C1 | 159 | 117 | > 25000 |  | 
7 | O=C(O)C1CN(Cc2ccc(-c3nc4cc(Cc5ccccc5)ccc4s3)c(F)c2)C1 | 42 |  |  | 24 | 
8 | O=C(O)C1CN(Cc2ccc(-c3nc4cc(Cc5cccc(F)c5)ccc4s3)c(F)c2)C1 | 21 | 138 | 687 | 22 | 
9 | Cc1cccc(Cc2ccc3sc(-c4ccc(CN5CC(C(=O)O)C5)cc4F)nc3c2)c1 | 54 | 92 | > 2500 |  | 
10 | O=C(O)C1CN(Cc2ccc(-c3nc4cc(Cc5ccccc5)ccc4o3)c(F)c2)C1 | 325 | 105 | 354 | 77 | 
11 | O=C(O)C1CN(Cc2ccc(-c3cn4ccc(Cc5ccccc5)cc4n3)c(F)c2)C1 | 741 | 110 | 6090 | 50 | 

Reference: ChEMBL document CHEMBL1671835, “Discovery of a Potent, S1P3-Sparing Benzothiazole Agonist of Sphingosine-1-Phosphate Receptor 1 (S1P1)” (ACS Med Chem Lett, 2011)
